The record followed here is ChEMBL document CHEMBL4732187, “Tetrahydroindazole inhibitors of CDK2/cyclin complexes” (Eur J Med Chem, 2021).

Activity calls are given as the source filed them. The calls are words filed in the database; no cut-off is given here.

The target of one data set is CDK2/Cyclin A2 (Homo sapiens, UniProt P24941). Nature of the data set: Inhibition of human N-terminal GST-tagged CDK2 (1 to 298 residues)/Cyclin A (174 to 432 residues) expressed in Escherichia coli Turner (DE3) cells assessed as reduction in ADP formation using PKTPKKAKKL as substrate by resorufin dye based fluorescence assay.
In the next data set the target is CDK2/Cyclin A1 (Homo sapiens, UniProt P24941). Put plainly: Inhibition of CDK2/Cyclin A1 (unknown origin) using histone H1 as substrate preincubated for 20 mins followed by 33P-ATP addition and measured after 2 hrs by filter binding method. In kind it is protein-complex assay.
Data set [1] concerns the target Cyclin-dependent kinase 2/cyclin E1 (Homo sapiens, UniProt P24941). Put plainly: Inhibition of CDK2/Cyclin E (unknown origin) using histone H1 as substrate preincubated for 20 mins followed by 33P-ATP addition and measured after 2 hrs by filter binding method. In kind it is protein-complex assay.
The target in a further data set is CDK2/Cyclin O (Homo sapiens, UniProt P22674+P24941). Nature of the data set: Inhibition of CDK2/Cyclin-O (unknown origin) using histone H1 as substrate preincubated for 20 mins followed by 33P-ATP addition and measured after 2 hrs by filter binding method. It is filed as protein-complex assay.
In the next data set the test system is MCF7. Put plainly: Antiproliferative activity against human MCF7 cells assessed as reduction in cell viability up to 200 uM after 72 hrs by alamarBlue assay. The settings on record: dose microM <=200, time 72.0 hrs. It is filed as functional, cell-based. In short, it runs like this: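 MCF-7 cells seeded at 5000 per well and incubated overnight at 37 °C, 5% CO₂, then exposed to 8 concentrations from 0.00256 μM to 200 μM for 72 h. alamarBlue was then added and incubated 90 min at 37 °C. Proliferating cells were read by fluorescence (ex 530 nm, em 590 nm). Staurosporine served as positive control.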

Data set [2] addresses Cyclin-dependent kinase 2 (Homo sapiens, UniProt P24941). Put plainly: Binding affinity to T7-tagged CDK2 (unknown origin) expressed in bacteriophage infected Escherichia coli BL21 incubated for 1 hr by magnetic beads based qPCR anlaysis.
A short description of data set [3]: Permeability across apical to basolateral side in MDCK cells assessed as drug recovery at 1 uM after 2 hrs by LC-MS/MS analysis. It is filed as ADME, cell-based, Canis lupus familiaris. The settings on record: dog. In short, it runs like this:
(§1)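 MDCK monolayers were washed twice with pre-warmed HBSS (10 mM HEPES, pH 7.4) and equilibrated for 30 min at 37 °C. Compound at 1 μM in HBSS (0.5% DMSO final) was added to the apical or the basolateral donor side. After 2 h at 37 °C, donor and receiver samples were quenched in cold methanol with internal standards and analysed by LC-MS/MS. Runs were in duplicate; 100 μM Lucifer Yellow checked monolayer integrity.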

The nature of data set [4]: Permeability across basolateral to apical side in MDCK cells at 1 uM after 2 hrs by LC-MS/MS analysis. In kind it is ADME, cell-based, Canis lupus familiaris. The settings on record: dog. In short, it runs like this:
as §1

Data set [5] is described as follows: Apparent permeability across apical to basolateral side in MDCK cells at 1 uM after 2 hrs by LC-MS/MS analysis. The settings on record: dog. In kind it is ADME, cell-based, Canis lupus familiaris. The method in brief:
as §1

Data set [6] can be described thus: Apparent permeability across basolateral to apical side in MDCK cells at 1 uM after 2 hrs by LC-MS/MS analysis. In kind it is ADME, cell-based, Canis lupus familiaris. The settings on record: dog. The method in brief: as §1
Data set [7] in a line: Efflux ratio of apparent permeability across basolateral to apical side over apical to basolateral side in MDCK cells at 1 uM after 2 hrs by LC-MS/MS analysis. In kind it is ADME, cell-based, Canis lupus familiaris. The settings on record: dog. In short, it runs like this:
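MDCK monolayers washed twice with pre-warmed HBSS (10 mM HEPES, pH 7.4) and equilibrated 30 min at 37 °C. 1 μM working solution (0.5% DMSO final) added to apical or basolateral donor side, 37 °C for 2 h, run in duplicate. Donor and receiver samples quenched in cold methanol with internal standards and quantified by LC-MS/MS. Monolayer integrity checked by Lucifer Yellow (100 μM) leakage.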

As to `Cc1nn(S(=O)(=O)c2ccc([N+](=O)[O-])cc2)c2c1C(=O)CC(C)(C)C2Br` (stereo not drawn), the IC50 at CDK2/Cyclin A2 was more than 1000 µM.
Turning to `Cc1nn(-c2ncccn2)c2c1C(=O)CC(C)(C)C2Br` (stereo not drawn), the IC50 on CDK2/Cyclin A2 was 9.3 µM.
Consider `Cc1nn(-c2cnccn2)c2c1C(=O)CC(C)(C)C2Br` (stereo not drawn), for which the IC50 on CDK2/Cyclin A2 is 97 µM.
As for `Cc1nn(-c2ccccn2)c2c1C(=O)NCC(C)(C)C2Br` (stereo not drawn), the IC50 at CDK2/Cyclin A2 came to 12 µM.
With `Cc1nn(-c2ccccn2)c2c1NC(=O)CC(C)(C)C2`, the IC50 at CDK2/Cyclin A2 was more than 1000 µM.
Regarding `Cc1nn(-c2ccncc2)c2c1C(=O)CC(C)(C)C2Br` (stereo not drawn), on CDK2/Cyclin A2, the IC50 was 10.5 µM.
On to `Cc1nn(-c2ccccn2)c2c1C(=O)CC(C)(C)C2N=[N+]=[N-]` (stereo not drawn), for which, at CDK2/Cyclin A2, the IC50 stood at 4.5 µM.
As for `Cc1nn(CCC#N)c2c1C(=O)CC(C)(C)C2Br` (stereo not drawn), at CDK2/Cyclin A2, the IC50 was more than 1000 µM.
As for `CC1(C)CC(=O)c2cnn(-c3ccccn3)c2C1Br` (stereo not drawn), the IC50 at CDK2/Cyclin A2 amounted to 160 µM.
For the compound `Cc1nn(-c2nccs2)c2c1C(=O)CC(C)(C)C2Br` (stereo not drawn), the concentration for half-maximal inhibition (IC50) at CDK2/Cyclin A2 was 2.2 µM; on CDK2/Cyclin A1 it was 24.3 nM; in data set [1] it was 2.3 nM; at CDK2/Cyclin O it was 33.1 nM. The result in the data set on MCF7 was inactive. In data set [2], this compound returned a Kd of 4.8 µM.
For the compound `Cc1nn(-c2ccccn2)c2c1C(=O)CC(C)(C)C2S(=O)(=O)c1ccccc1` (stereo not drawn), the IC50 at CDK2/Cyclin A2 was 107 µM.
Consider `Cc1nn(-c2ccccn2)c2c1C(=O)CC(c1ccccc1)C2Br` (stereo not drawn), for which the IC50 on CDK2/Cyclin A2 was more than 1000 µM.
In the case of `Cc1nn(-c2ccccn2)c2c1C(=O)CC(C)C2Br` (stereo in doubt), the IC50 on CDK2/Cyclin A2 stood at 4.8 µM.
`Cc1nn(-c2ccccn2)c2c1C(O)CC(C)(C)C2Br` (stereo not drawn): the IC50 on CDK2/Cyclin A2 is 560 µM.
On the same count and under the same terms, the same measure for `Cc1nn(-c2ccccn2)c2c1C(=O)CC(C(C)C)C2Br` (stereo in doubt): 470 µM.
`Cc1ccc(NC(=O)c2ccc(CN3CCN(C)CC3)cc2)cc1Nc1nccc(-c2cccnc2)n1` [IMATINIB]: the values for the Drug recovery in [3] and in [4] were 56.6% and 69.9%, respectively.
For the compound `Cc1nn(-c2ncccc2C(F)(F)F)c2c1C(=O)CC(C)(C)C2Br` (stereo not drawn), the IC50 on CDK2/Cyclin A2 is 460 µM.
As to `Cc1nn(-c2ccc(C(F)(F)F)cn2)c2c1C(=O)CC(C)(C)C2Br` (stereo not drawn), the IC50 at CDK2/Cyclin A2 was found to be 6.7 µM.
The same measure, in the same setting: the same measure for `Cc1nn(-c2ccccn2)c2c1C(=O)CC(C)(C)C2O` (stereo not drawn): 110 µM.
On to `Cc1nn(-c2ccc(NS(C)(=O)=O)cn2)c2c1C(=O)CC(C)(C)C2Br` (stereo not drawn), for which the IC50 on CDK2/Cyclin A2 worked out at 19 µM.
Turning to `Cc1nn(-c2ccc(Cl)cn2)c2c1C(=O)CC(C)(C)C2Br` (stereo not drawn), the IC50 on CDK2/Cyclin A2 turned out to be 3 µM.
On to `COC(=O)CC(=O)Nc1ccc(-n2nc(C)c3c2C(Br)C(C)(C)CC3=O)nc1` (stereo not drawn), for which the IC50 on CDK2/Cyclin A2 was 2.7 µM.
For the compound `Cc1nn(-c2ccc(Cl)nn2)c2c1C(=O)CC(C)(C)C2Br` (stereo not drawn), the IC50 at CDK2/Cyclin A2 was 26 µM.
Still for that read-out and setting: the same measure for `Cc1nn(-c2nc3ccccc3s2)c2c1C(=O)CC(C)(C)C2Br` (stereo not drawn): more than 1000 µM; for `CC1(C)CC(=O)c2cnn(-c3ccccn3)c2C1`: more than 1000 µM; for `Cc1nn(-c2ccccn2)c2c1C(=O)CC(C)(C)C2Sc1ccccc1` (stereo not drawn): 12 µM.
On to `Cc1nn(-c2ccc3ccccc3c2)c2c1C(=O)CC(C)(C)C2Br` (stereo not drawn), for which the IC50 at CDK2/Cyclin A2 is 37 µM.
Still for that read-out and setting: the same measure for `COC1c2c(c(C)nn2-c2ccccn2)C(=O)CC1(C)C` (stereo not drawn): 46 µM.
Take `CC(=O)Nc1ccc(-n2nc(C)c3c2C(Br)C(C)(C)CC3=O)nc1` (stereo not drawn): on CDK2/Cyclin A2, the IC50 was 3.6 µM.
As to `Cc1nn(-c2ccccn2)c2c1C(=O)CCC2Br` (stereo not drawn), the IC50 on CDK2/Cyclin A2 is 130 µM.
For `Cc1cccnc1-n1nc(C)c2c1CC(C)(C)C(Br)C2=O` (stereo not drawn), the IC50 at CDK2/Cyclin A2 amounted to 180 µM.
Regarding `Cc1ccc(-n2nc(C)c3c2C(Br)C(C)(C)CC3=O)nc1` (stereo not drawn), on CDK2/Cyclin A2, the IC50 came to 7.5 µM.
Turning to `COc1cccc(-n2nc(C)c3c2C(Br)C(C)(C)CC3=O)n1` (stereo not drawn), the IC50 at CDK2/Cyclin A2 is 2.1 µM.
As to `Cc1nn(-c2ccccn2)c2c1C(=O)CC(C)(C)C2N` (stereo not drawn), on CDK2/Cyclin A2, the IC50 was found to be 350 µM.
`Cc1nn(-c2ccccn2)c2c1C(=O)CC(C)(C)C2Cl` (stereo not drawn): the IC50 at CDK2/Cyclin A2 came to 4.9 µM.
As for `COCCc1ccc(OCC(O)CNC(C)C)cc1` (stereo not drawn) [METOPROLOL], the Papp A→B at 2 h, 1 µM in data set [5] is 26.9 ×10⁻⁶ cm/s. Also, the apparent permeability from basolateral to apical (Papp B→A) at 2 h, 1 µM in data set [6] was found to be 21.2 ×10⁻⁶ cm/s. Further, the Ratio in [7] was determined as 0.79. In addition, the Drug recovery in data set [3] is on record as 90.7%; in data set [4], 90.4%.
With `CC(C)Cc1nn(-c2ccccn2)c2c1C(=O)CC(C)(C)C2Br` (stereo not drawn), the IC50 at CDK2/Cyclin A2 is 820 µM.
`Cc1cccnc1-n1nc(C)c2c1C(Br)C(C)(C)CC2=O` (stereo not drawn): the IC50 at CDK2/Cyclin A2 was more than 1000 µM.
As to `Cc1nn(-c2ccc(N)cn2)c2c1C(=O)CC(C)(C)C2Br` (stereo not drawn), the IC50 at CDK2/Cyclin A2 stood at 4.6 µM.
For `C[C@H]1O[C@@H](O[C@H]2[C@@H](O)C[C@H](O[C@H]3[C@@H](O)C[C@H](O[C@H]4CC[C@@]5(C)[C@H](CC[C@@H]6[C@@H]5C[C@@H](O)[C@]5(C)[C@@H](C7=CC(=O)OC7)CC[C@]65O)C4)O[C@@H]3C)O[C@@H]2C)C[C@H](O)[C@@H]1O` [DIGOXIN], the Drug recovery in [3] was determined as 77.1%; in data set [4], 83.7%.
For `Cc1nn(-c2ncccc2C(F)(F)F)c2c1C(=O)C(Br)C(C)(C)C2` (stereo not drawn), the IC50 at CDK2/Cyclin A2 was 230 µM.
For the compound `Cc1nn(-c2ccc(NS(N)(=O)=O)cn2)c2c1C(=O)CC(C)(C)C2Br` (stereo not drawn), on CDK2/Cyclin A2, the IC50 came out at 2.4 µM.
Still for that read-out and setting: the same measure for `Cc1nn(-c2ccc([N+](=O)[O-])cn2)c2c1C(=O)CC(C)(C)C2Br` (stereo not drawn): 3.1 µM; for `Cc1nn(-c2ccccn2)c2c1C(=O)CC(C)(C)C2C` (stereo not drawn): 200 µM.
In the case of `Cc1nn(-c2ccccn2)c2c1C(=O)CC(C)(C)C2`, the IC50 on CDK2/Cyclin A2 amounted to 110 µM.
Still for that read-out and setting: the same measure for `Cc1nn(-c2ccccn2)c2c1C(=O)CC(C)(C)C2F` (stereo not drawn): 21 µM.
Consider `Cc1nn(-c2ccncn2)c2c1C(=O)CC(C)(C)C2Br` (stereo not drawn), for which the IC50 was found to be 1.5 µM on CDK2/Cyclin A2, 46.4 nM on CDK2/Cyclin A1, 8.9 nM in [1] and 41.6 nM at CDK2/Cyclin O. Also, the result with MCF7 was inactive. Also, the Kd in data set [2] was found to be 4.5 µM.
On to `Cc1nn(-c2ccccn2)c2c1C(=O)CC(C)(C)C2N(C)C` (stereo not drawn), for which the IC50 at CDK2/Cyclin A2 was determined as 630 µM.
On to `Cc1nn(-c2ccccn2)c2c1C(=O)CC(C(C)C)C2Br` (trans isomer), for which the IC50 at CDK2/Cyclin A2 came to 130 µM.
As to `Cc1nn(-c2ccccn2)c2c1C(=O)NCC(C)(C)C2`, the IC50 on CDK2/Cyclin A2 is more than 1000 µM.
The same measure, in the same setting: the same measure for `Cc1nn(-c2ccccn2)c2c1C(=O)CC(C)C2Br` (cis isomer): 31 µM.
For the compound `Cc1nn(-c2ccccn2)c2c1/C(=N/O)CC(C)(C)C2Br` (stereo not drawn), at CDK2/Cyclin A2, the IC50 was determined as 59 µM.
